# TRPC4 inh: blocks the mouse TRPC4 cation channel; Q9QUQ5; HEK293 TRPC4beta/mu-opioid, DAMGO-evoked Fluo4 calcium flux; stronger effect = lower value; B-score at 10 µM; 300,000 compounds, 0.39% hits; AID 2247;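 active means B-score over 3 SD under the library average, no early fluorescence shift, positive overall ratio signal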
#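 Assay system: TRPC4beta/mu-opioid receptor HEK293 cell line; compound dosing: single concentration per test compound; detection: Fluo4 Ca2+ flux fluorescence; evaluation: per-well B score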
# TRPC6 inh: mouse TRPC6 channel inhibition; B-score at 10 µM; HEK293-TRPC6, membrane potential dye, ACh-evoked depolarization; stronger effect = lower value; AID 2553; 310,000 compounds, 1.1% hits;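 active means B-score under library mean minus 3 SD, initial fluorescence not abnormally high, positive integrated signal ratio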;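 further: B-score derived from integrated fluorescence ratio over the kinetic read; more negative B-score means stronger inhibition of depolarization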
# Target sequence (Q61143 whole entry, looked up): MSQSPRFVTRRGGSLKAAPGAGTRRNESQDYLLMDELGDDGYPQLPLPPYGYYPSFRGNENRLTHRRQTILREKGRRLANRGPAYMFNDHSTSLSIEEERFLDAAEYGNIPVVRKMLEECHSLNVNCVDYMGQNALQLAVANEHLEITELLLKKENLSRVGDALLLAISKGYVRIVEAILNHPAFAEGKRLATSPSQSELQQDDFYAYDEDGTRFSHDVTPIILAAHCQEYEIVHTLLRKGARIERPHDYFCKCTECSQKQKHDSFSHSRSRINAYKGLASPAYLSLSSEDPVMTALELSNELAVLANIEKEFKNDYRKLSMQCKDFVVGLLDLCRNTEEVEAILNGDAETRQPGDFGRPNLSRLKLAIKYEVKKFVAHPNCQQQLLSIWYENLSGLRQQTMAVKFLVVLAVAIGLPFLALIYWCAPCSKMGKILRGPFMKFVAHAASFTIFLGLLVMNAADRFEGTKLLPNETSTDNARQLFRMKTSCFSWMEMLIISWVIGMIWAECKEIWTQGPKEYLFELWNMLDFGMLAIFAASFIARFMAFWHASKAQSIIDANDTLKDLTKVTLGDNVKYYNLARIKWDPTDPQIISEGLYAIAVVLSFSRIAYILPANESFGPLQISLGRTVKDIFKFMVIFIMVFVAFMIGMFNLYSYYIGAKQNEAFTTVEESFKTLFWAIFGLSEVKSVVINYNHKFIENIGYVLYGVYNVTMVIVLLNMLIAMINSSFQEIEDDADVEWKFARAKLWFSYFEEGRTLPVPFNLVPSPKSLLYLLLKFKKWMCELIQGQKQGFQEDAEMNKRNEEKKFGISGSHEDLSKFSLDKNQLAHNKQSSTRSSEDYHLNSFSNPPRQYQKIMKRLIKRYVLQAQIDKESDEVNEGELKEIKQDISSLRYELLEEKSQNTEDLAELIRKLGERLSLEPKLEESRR
# TRPC4 agonist: opens the mouse TRPC4 cation channel; Q9QUQ5; HEK293 TRPC4beta/mu-opioid, Fluo4 calcium fluorescence; stronger effect = higher value; B-score at 10 µM; 310,000 compounds, 0.49% hits; AID 2237;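 active means B-score above 5 SD of library B-scores, and initial fluorescence ratio not above library mean plus 5 SD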;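 further: positive B-score marks a calcium rise read as TRPC4 activation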
#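 Assay system: HEK293 stable line with TRPC4beta plus mu-opioid receptor. Times: dye 45 min RT, read 110 s. Measured by: kinetic Fluo4 calcium fluorescence. Measure: B score of integrated ratio. Controls: assay buffer as low control, maximal DAMGO as high control.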
# TRPC4 PAM: allosteric potentiators of mouse TRPC4 channel; B-score at 10 µM; 310,000 compounds, 0.42% hits; AID 2227; HEK293 TRPC4beta/mu-opioid, DAMGO EC20, Fluo-4 Ca2+ flux; stronger effect = higher value; Q9QUQ5;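 active means B-score of calcium response area above 5 SD of library B-scores, with initial fluorescence ratio within 5 SD of library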;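 further: B-score of integrated fluorescence ratio over time as area under calcium response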
# TRPC6 act: activators of mouse TRPC6 channel; Q61143; HEK293-TRPC6 membrane potential dye fluorescence; stronger effect = higher value; B-score at 10 µM; 310,000 compounds, 0.13% hits; AID 2550;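 active means B-score of the integrated fluorescence ratio above library mean plus 3 SD, and starting fluorescence ratio within library mean plus 5 SD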;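 further: higher score means more depolarization so channel activation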
# An asterisk follows results filed as active; i = inactive. Only some compounds are listed: those with a hit (about 2.3% of all), similar ones and a draw of the others.
SMILES,TRPC4 inh,TRPC6 inh,TRPC4 agonist,TRPC4 PAM,TRPC6 act
COc1ccc(/C=C2\SC(=O)N(CC(=O)Nc3ccc(F)cc3)C2=O)cc1O,i,i,i,11*,i
c1ccc(N2CCN(Cc3nc4ccccc4[nH]3)CC2)nc1,i,i,i,i,i
CCN(CC)CCCN1CC(O)=C(c2nc3ccccc3s2)C1=N,i,i,i,12*,i
Cc1ccc(OCC(=O)NNC(=S)NC(=O)C2CCCCC2)c(C)c1,i,i,54*,i,i
Cn1c(-c2ccccc2)cnc1NCc1ccc(F)cc1,-7*,i,i,i,i
Fc1ccc(-c2nnc(CN3CCN(c4ncc(C(F)(F)F)cc4Cl)CC3)o2)cc1,i,i,109*,i,i
CSc1nc(C(=O)N2CCc3c([nH]c4ccccc34)C2c2ccccn2)cs1 (stereo not given),i,i,i,i,i
Fc1ccc(-c2cn(-c3ccccc3)c3[n+]2CCS3)cc1,i,i,i,i,i
Cc1[nH]c2ccccc2c1CN1CCC(Cc2ccccc2)CC1,i,i,67*,i,i
COc1ccccc1N(CC(=O)NC1CCCCC1)S(C)(=O)=O,i,i,i,i,i
Cn1ncc(Cl)c1C(=O)N1CCN(S(=O)(=O)c2ccc(Cl)s2)CC1,i,i,i,i,i
O=C(c1ccccc1)N(Cc1ccc(F)cc1)Cc1nc2ccccc2c(=O)[nH]1,i,i,i,12*,i
COc1ccc(OC2CCN(S(=O)(=O)c3cccc(F)c3)CC2)cc1,i,i,i,11*,i
COc1ccc(Cl)c2sc(N(CCN(C)C)C(=O)CCS(=O)(=O)c3ccc(C)cc3)nc12,i,i,i,23*,i
Cc1ccc(-c2nc(CS(=O)CC(=O)NCCCN3CC(C)CC(C)C3)c(C)o2)cc1 (stereo not given),i,i,62*,i,i
CCOc1ccccc1CN1CCNC(=O)C1CC(=O)N(C)CCc1ccccn1 (stereo not given),i,i,153*,i,i
CCOC(=O)C1C2C=CC(CC2)N1c1ccccc1 (stereo not given),i,i,i,i,i
CSc1c(C#N)sc(=S)n1-c1ccc(C)cc1,-7*,i,i,i,i
Cc1ccc(NC(=S)N(CCCN(C)C)Cc2cc3cc4c(cc3[nH]c2=O)OCO4)c(C)c1,-6*,i,i,i,i
Cc1ccn2c(NC3CCCCC3)c(C(C)C)nc2c1,-7*,i,i,i,i
Cc1cccn2c(=O)c3cc(C(=O)NCC4CCCO4)c(=N)n(CC4CCCO4)c3nc12 (stereo not given),i,i,i,i,i
CCCOc1cccc(C(=O)NCCNC(=O)c2ccco2)c1,-6*,i,i,i,i
Cc1cc(Cl)c2oc(C(=O)N(C)Cc3nccn3C)c(C)c2c1,-7*,i,i,i,i
O=C(Nc1ccc(F)cc1F)c1ccco1,i,i,70*,i,i
Nc1[nH]n2c(=O)cc(-c3ccccc3)nc2c1N=Nc1ccc(S(N)(=O)=O)cc1,i,i,i,i,i
SMILES,TRPC4 inh,TRPC6 inh,TRPC4 agonist,TRPC4 PAM,TRPC6 act
Cc1cc(NC(=O)c2cc(-c3cccs3)nc3ccccc23)no1,-6*,i,i,i,i
C[C@H](NC(N)=O)C(=O)N1CCN(S(=O)(=O)c2ccc3ccccc3c2)CC1,i,i,i,i,i
COc1cccc(NC(=O)C2CCCO2)c1 (stereo not given),i,i,i,i,i
Cc1c(C(=O)N2CCCC2)oc2c1-c1nn(CC(=O)NCCCN3CCCCC3C)cc1CC2 (stereo not given),i,i,i,i,i
COc1ccccc1CNC(=O)COC(=O)C1CCN(S(=O)(=O)c2ccccc2)CC1,i,i,i,i,i
N=C(N)SCc1ccc(O)c([N+](=O)[O-])c1,i,i,i,i,i
O=C1CCCN1c1ccc(C(=O)N(Cc2nnc(-c3ccc(Cl)cc3)o2)C2CC2)cc1,i,i,i,i,i
O=C1/C(=C/c2ccccc2Cl)SC(=S)N1CCCC(=O)N(CCO)c1ccccc1,-6*,i,i,i,i
COc1ccccc1C(=O)NNC(=S)NC(=O)c1sc2ccccc2c1Cl,-8*,i,48*,i,i
CCCCn1c(NCCO)nc2ccccc21,-6*,i,i,i,i
O=C(CCNC(=O)c1ccccc1Cl)Nc1ccccc1N1CCCC1,i,i,i,i,i
C=CCNC(=S)NNC(=O)c1ccc(OCCC)cc1,i,i,i,i,i
CCOc1ccc(NS(=O)(=O)c2ccc(C(=O)NCc3ccncc3)cc2)cc1,i,i,i,i,i
CCOC(=O)C1CCN(C(=O)c2ccccc2NS(=O)(=O)c2ccccc2)CC1,i,i,i,i,i
CSc1cccc(NC(=O)CNS(=O)(=O)c2ccccc2)c1,i,i,i,i,i
CC(=O)n1cc([C@@H]2C=C(C(=O)NCc3ccccc3)O[C@H](OCc3ccc(CO)cc3)C2)c2ccccc21,i,i,i,15*,i
CC1(C)CC(NC(=O)c2ccncc2)CC(C)(C)N1O,i,i,79*,i,i
N#Cc1c(Oc2ccc3ccccc3c2)sc(C(=O)c2ccccc2)c1N,i,i,i,12*,i
CC(CN1CCN(C)CC1)OC(=O)c1cccc(F)c1 (stereo not given),i,i,i,i,i
CCOC(=O)C1CCCN(C2CCN(Cc3nc(Cc4ccccc4)no3)CC2)C1 (stereo not given),i,i,i,11*,i
COC(=O)Cn1c(CN2CCc3ccccc3C2)nc2c1c(=O)n(C)c(=O)n2C,i,i,i,i,i
Cc1cc(C(=O)N/N=C\c2cc(C(C)(C)C)ccc2O)n[nH]1,-6*,i,i,i,i
